Measured values reported in publication PMC3472134 (Bioorganic & medicinal chemistry letters, 2012).
Entries after “also recorded” stand apart in the source; their conditions may differ.

Key:
Solubility = format: physicochemical; conditions: remark on the photolabeling competition experiment
human recombinant HDAC8 [1] = target: T1, human recombinant HDAC8 (Homo sapiens, UniProt Q9BY41); format: binding; conditions: denaturing conditions, excess of competitor (1f at 50 fold molar excess)
T1 sequence (Q9BY41 1-377): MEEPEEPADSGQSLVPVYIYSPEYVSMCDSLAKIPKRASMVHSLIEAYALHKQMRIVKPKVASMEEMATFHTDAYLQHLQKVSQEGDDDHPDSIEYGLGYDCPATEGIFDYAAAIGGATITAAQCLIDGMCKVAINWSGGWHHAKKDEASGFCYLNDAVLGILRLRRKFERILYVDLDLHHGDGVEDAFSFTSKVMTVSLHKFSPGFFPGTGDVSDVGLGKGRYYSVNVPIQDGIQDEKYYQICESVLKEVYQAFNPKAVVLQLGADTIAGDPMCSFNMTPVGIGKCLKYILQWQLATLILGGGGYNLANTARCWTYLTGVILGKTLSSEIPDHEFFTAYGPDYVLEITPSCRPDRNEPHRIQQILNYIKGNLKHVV

[2] = system: nuclear class I HDACs (acetylation status of histone H4) in SH-SY5Y cells; assay: Western blot of acetylation of histone H4 in SH-SY5Y cells; format: cell-based; conditions: 24 h treatment
Summary of the method: (§1)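 SH-SY5Y cells were seeded at 1.0 x 10^5 cells/well and grown to 80% confluence in 1:1 DMEM:OPTI-MEM with 10% FBS and antibiotics. They were exposed to vehicle or rising concentrations of test compound for 24 h at 37 °C, 5% CO2, then lysed in RIPA with protease/phosphatase inhibitors. 20 µg of total protein (BCA) went to SDS-PAGE/PVDF, probed overnight at 4 °C for acetyl-α-tubulin or acetyl-histone H4, with GAPDH; chemiluminescence imaged by CCD.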

[3] = system: cytoplasmic HDAC6 (acetylation status of α-tubulin) in SH-SY5Y cells; assay: Western blot of acetylation of α-tubulin in SH-SY5Y cells; format: cell-based; conditions: 24 h treatment
Summary of the method: as §1

recombinant human HDAC3 = recombinant human HDAC3 (Homo sapiens, UniProt O15379); assay: HDAC3 inhibition, fluorogenic substrate Boc-Lys; format: biochemical
Chain of recombinant human HDAC3 (O15379 whole entry): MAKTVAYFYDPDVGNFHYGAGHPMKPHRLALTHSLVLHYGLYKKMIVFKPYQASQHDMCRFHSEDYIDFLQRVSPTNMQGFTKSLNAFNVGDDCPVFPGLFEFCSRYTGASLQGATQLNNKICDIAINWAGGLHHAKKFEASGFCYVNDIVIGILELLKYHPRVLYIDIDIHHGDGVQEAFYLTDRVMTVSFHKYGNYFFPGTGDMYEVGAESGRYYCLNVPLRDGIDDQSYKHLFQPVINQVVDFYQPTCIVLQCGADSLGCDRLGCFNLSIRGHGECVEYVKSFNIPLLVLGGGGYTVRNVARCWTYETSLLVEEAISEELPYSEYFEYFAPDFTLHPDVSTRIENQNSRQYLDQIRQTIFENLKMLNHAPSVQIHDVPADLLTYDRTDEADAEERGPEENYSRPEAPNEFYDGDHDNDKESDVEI
Chain of recombinant human HDAC3 (Q9Y618 395-489 partner limits assumed): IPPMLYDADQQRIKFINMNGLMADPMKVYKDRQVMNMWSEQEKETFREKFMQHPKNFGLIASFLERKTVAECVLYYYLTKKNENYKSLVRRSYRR

human recombinant HDAC8 [4] = target: T1, human recombinant HDAC8; assay: HDAC8 inhibition, fluorogenic substrate Fluor de Lys; format: biochemical

In the case of `COC(=O)CCCCCCC(=O)Nc1ccc(OCc2cc(C)cc(C)c2)cc1` [1f, 7-[4-(3,5-Dimethyl-benzyloxy)phenylcarbamoyl]heptanoic acid methyl ester], the Solubility (Solubility) is reported as “low solubility” and the “Competition with probe 1b, effect on biotinylation of HDAC8” value (from here on “Competition with probe 1b, effect”) (human recombinant HDAC8 [1]) is reported as “pronounced decrease in biotinylation”.

In the case of `COc1cc(COc2ccc(NC(=O)CCCCCCC(=O)OCc3ccc(CN=[N+]=[N-])cc3)cc2)cc(N=[N+]=[N-])c1` [1i, 7-[4-(3-Azido-5-methoxybenzyloxy)phenylcarbamoyl]heptanoicacid-4-azidomethylbenzyl ester], the “Acetylation status of histone H4” value [2] is reported as “increase acetylation of H4”, the “Deacetylation of α-tubulin” value [3] is reported as “did not inhibit; also recorded: not α tubulin” and the IC50 (recombinant human HDAC3) is reported as over 66 µM.

With `CC(/C=C/C(=O)NO)=C\[C@@H](C)C(=O)c1ccc(N(C)C)cc1` [TSA, Trichostatin A] the “Competition with probe 1b, effect” value (human recombinant HDAC8 [1]) was “pronounced decrease in biotinylation”.

In the case of `COc1ccc(Cn2ccc3ccc(C(=O)NO)cc32)cc1` [PCI34051], the “Competition with probe 1b, effect” value (human recombinant HDAC8 [1]) is reported as “pronounced decrease in biotinylation”.

With `COC(=O)CCCCCCC(=O)Nc1ccc(OCc2ccccc2)cc1` [1e] the IC50 (human recombinant HDAC8 [4]) was over 66 µM.

For `COc1cc(COc2ccc(NC(=O)CCCCCCC(=O)OCCN=[N+]=[N-])cc2)cc(N=[N+]=[N-])c1` [1h, 7-[4-(3-Azido-5-methoxybenzyloxy)phenylcarbamoyl]heptanoicacid-2-azidoethyl ester], the IC50 (recombinant human HDAC3) was over 66 µM.
